Published values pooled from the literature.
Protocols differ between the studies behind these lines.
PDE4D: 3',5'-cyclic-AMP phosphodiesterase 4D (PDE4D, Homo sapiens, UniProt Q08499)
Antigen peptide transporter 1/Antigen peptide transporter 2: Antigen peptide transporter 1/Antigen peptide transporter 2 (Homo sapiens, UniProt Q03518+Q03519)
TEAD4: Transcriptional enhancer factor TEF-3 (TEAD4, Homo sapiens, UniProt Q15561)
CDK7 with cyclin H: Cyclin-dependent kinase 7, with cyclin H (CDK7, Homo sapiens, UniProt P50613)
KCNH2: Voltage-gated inwardly rectifying potassium channel KCNH2 (KCNH2, Homo sapiens, UniProt Q12809)

CCCCCCCCCCCCCC(=O)O[C@@H]1[C@@H](C)[C@@]2(O)[C@@H](C=C(CO)C[C@]3(O)C(=O)C(C)=C[C@@H]23)[C@@H]2C(C)(C)[C@]12OC(C)=O
IC50 (Proteinase-activated receptor 2 (F2RL1, Homo sapiens, UniProt P55085); calcium signal, antagonist): 0.00589 µM

CCCCOc1ccc(C(=O)CCN2CCCCC2)cc1
IC50 (PDE4D; enzyme activity, inhibitor, radiometric): 11.3 µM

CC(NC(C)(C)C)C(=O)c1cccc(Cl)c1 (centres unmarked)
IC50 (Sodium-dependent dopamine transporter (Slc6a3, Rattus norvegicus, UniProt P23977); transporter uptake, inhibitor, radiometric): 0.305 µM

COc1cc(C(=O)NS(=O)(=O)c2ccccc2C)ccc1Cc1cn(C)c2ccc(NC(=O)OC3CCCC3)cc12
IC50 (PDE4D; enzyme activity, inhibitor, radiometric): 5.38 µM

CC(C)C[C@H](NC(=O)[C@H](CCC(=O)O)NC(=O)[C@@H](NC(=O)[C@H](CO)NC(=O)[C@H](CCCCN)NC(=O)[C@H](CCC(N)=O)NC(=O)[C@H](Cc1ccc(O)cc1)NC(=O)[C@H](C)NC(=O)[C@@H](N)CCCNC(=N)N)[C@@H](C)O)C(=O)O
IC50 (Antigen peptide transporter 1/Antigen peptide transporter 2; ligand displacement): 0.4 µM

CC[C@H](C)[C@H](NC(=O)[C@@H](NC(=O)[C@H](CC(N)=O)NC(=O)[C@H](CCCCN)NC(=O)[C@@H]1CCCN1C(=O)[C@H](CC(N)=O)NC(=O)[C@H](CCSC)NC(=O)[C@@H](NC(=O)[C@H](C)NC(=O)[C@H](CC(N)=O)NC(=O)[C@H](Cc1ccccc1)NC(=O)[C@H](CC(C)C)NC(=O)[C@H](C)NC(=O)[C@H](CCC(=O)O)NC(=O)[C@H](CC(C)C)NC(=O)[C@H](CC(=O)O)NC(=O)[C@@H](NC(=O)[C@H](CCC(=O)O)NC(=O)[C@H](CO)NC(C)=O)[C@@H](C)O)C(C)C)[C@@H](C)O)C(=O)N[C@H](C(=O)N1CCC[C@H]1C(=O)N1CCC[C@H]1C(=O)N[C@@H](CO)C(=O)N[C@H](C(=O)N1CCC[C@H]1C(=O)N[C@@H](CCSC)C(=O)N[C@@H](CCCNC(=N)N)C(=O)N[C@@H](CC(C)C)C(=O)N[C@@H](CCCNC(=N)N)C(=O)N[C@@H](CCCCN)C(=O)N[C@@H](CC(C)C)C(=O)N1CCC[C@H]1C(=O)N[C@@H](CC(=O)O)C(=O)N[C@@H](CO)C(=O)N[C@@H](Cc1ccccc1)C(=O)N[C@@H](Cc1ccccc1)C(=O)N[C@H](C(=O)N1CCC[C@H]1C(=O)N1CCC[C@H]1C(N)=O)[C@@H](C)O)C(C)C)C(C)C
IC50 (TEAD4; protein-protein interaction, inhibitor, TR-FRET): 0.064 µM

CC(C)C[C@H](NC(=O)[C@H](C)NC(=O)[C@H](C)NC(=O)[C@H](C)NC(=O)[C@H](C)NC(=O)[C@H](C)NC(=O)[C@H](C)NC(=O)[C@H](CCCNC(=N)N)NC(=O)[C@H](C)N)C(=O)O
IC50 (Antigen peptide transporter 1/Antigen peptide transporter 2; ligand displacement): 0.9 µM

CC(C)c1cccc(=O)c(O)c1
IC50 (eno (Escherichia coli, UniProt P0A6P9); enzyme activity, inhibitor, absorbance): 8 to 11 µM

CC[C@H](C)[C@H](NC(=O)[C@H](CCCNC(=N)N)NC(=O)CN)C(=O)N[C@@H](CC(=O)O)C(=O)N[C@@H](CCCCN)C(=O)N1CCC[C@H]1C(=O)N[C@H](C(=O)N[C@@H](CC(C)C)C(=O)N[C@@H](CCCCN)C(=O)O)[C@@H](C)CC
IC50 (Antigen peptide transporter 1/Antigen peptide transporter 2; ligand displacement): 2.7 µM

O=c1cc(-c2ccccc2)oc2c1ccc1occc12
IC50 (CDK7 with cyclin H; enzyme activity, inhibitor, ADP detection): 4.8 µM

CC(C)[C@H](NC(=O)[C@H](C)N)C(=O)N[C@@H](C)C(=O)N[C@@H](C)C(=O)N[C@@H](C)C(=O)N[C@@H](C)C(=O)N[C@@H](C)C(=O)N[C@@H](C)C(=O)N[C@@H](C)C(=O)N[C@@H](CCCCN)C(=O)O
IC50 (Antigen peptide transporter 1/Antigen peptide transporter 2; ligand displacement): 9.4 µM

CCc1c(C)nc(-c2ccc(Cl)s2)nc1Nc1ccc(CC(=O)O)cc1
IC50 (3',5'-cyclic-AMP phosphodiesterase 4D (PDE4D, Homo sapiens, UniProt Q08499, S190D/S715A/S717A); enzyme activity, inhibitor, fluorescence): 1.57 µM

COc1c(-c2ccc3c(c2)OCO3)oc2c(ccc3occc32)c1=O
IC50 (CDK7 with cyclin H; enzyme activity, inhibitor, ADP detection): > 50 µM

CN1[C@@H](CC(=O)c2ccccc2)CCC[C@H]1C[C@H](O)c1ccccc1
IC50 (KCNH2; ligand displacement; HEK293; 1 h, pH 7.4, cell membranes): 1.5 µM

O=c1c2ccccc2[nH]c(=S)n1-c1ccccc1
IC50 (Prothrombin (F2, Homo sapiens, UniProt P00734); enzyme activity, inhibitor): 92.4 µM

C[C@H]1COCCN1c1nc(NCc2cccnc2C(F)(F)F)c2cccnc2n1
IC50 (KCNH2; ion current, inhibitor): > 33.3 µM

CC(C)C[C@H](NC(=O)[C@H](CCC(=O)O)NC(=O)[C@@H](NC(=O)[C@H](CO)NC(=O)[C@H](CCCCN)NC(=O)[C@H](CCC(N)=O)NC(=O)[C@H](Cc1ccc(O)cc1)NC(=O)[C@@H](N)CCCNC(=N)N)[C@@H](C)O)C(=O)O
IC50 (Antigen peptide transporter 1/Antigen peptide transporter 2; ligand displacement): 100 µM

CN1[C@@H](CCc2ccccc2)CCC[C@H]1CCc1ccccc1
IC50 (KCNH2; ligand displacement; HEK293; 1 h, pH 7.4, cell membranes): 0.238 µM

CC[C@H](C)[C@H](NC(=O)[C@H](CCCNC(=N)N)NC(=O)CN)C(=O)N[C@@H](CC(=O)O)C(=O)N[C@@H](CCCCN)C(=O)N1CCC[C@H]1C(=O)N[C@H](C(=O)N[C@@H](CC(C)C)C(=O)N[C@@H](C)C(=O)O)[C@@H](C)CC
IC50 (Antigen peptide transporter 1/Antigen peptide transporter 2; ligand displacement): 5.4 µM

CSCC[C@H](NC(=O)[C@H](CCCNC(=N)N)NC(=O)[C@H](CCSC)NC(=O)[C@@H]1CCCN1C(=O)[C@H](CC(C)C)NC(=O)[C@H](CO)NC(=O)[C@H](C)NC(=O)[C@@H]1CCCN1C(=O)[C@@H](NC(=O)[C@H](CC(N)=O)NC(=O)[C@H](CO)NC(=O)[C@H](CO)NC(=O)[C@H](CCCCN)NC(=O)[C@@H]1CCCN1C(=O)[C@H](CC(N)=O)NC(=O)[C@H](CCSC)NC(=O)[C@@H](NC(=O)[C@H](CO)NC(=O)[C@H](CC(N)=O)NC(=O)[C@H](Cc1ccccc1)NC(=O)[C@H](CC(C)C)NC(=O)[C@H](CC(C)C)NC(=O)[C@H](CCC(=O)O)NC(=O)[C@H](CC(C)C)NC(=O)[C@H](CC(=O)O)NC(=O)[C@@H](NC(=O)[C@H](CCC(N)=O)NC(=O)[C@H](CO)NC(C)=O)[C@@H](C)O)C(C)C)C(C)C)C(=O)N[C@@H](CCCNC(=N)N)C(=O)N[C@@H](CC(N)=O)C(=O)N[C@@H](CC(C)C)C(=O)N1CCC[C@H]1C(=O)N[C@@H](CC(=O)O)C(=O)N[C@@H](CO)C(=O)N[C@@H](Cc1ccccc1)C(=O)N[C@@H](Cc1ccccc1)C(=O)N[C@@H](CCCCN)C(=O)N1CCC[C@H]1C(=O)N1CCC[C@H]1C(N)=O
IC50 (TEAD4; protein-protein interaction, inhibitor, TR-FRET): 0.065 µM
